From ChEMBL document CHEMBL1156719, “Synthesis and structure-activity relationship studies of theophylline analogs on population responses in the rat hippocampus in vitro” (Bioorg Med Chem, 2008)
pEC50: −log10 of the molar value.

Legend:
Hippocampus [1] = test: Cognitive enhancing effect in Sprague-Dawley rat hippocampal CA1 region assessed as increase in amplitude of populations spikes at 10 uM; assay type: functional
Procedure, shortened: (§1)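 Male Sprague–Dawley rats (75–150 g) were halothane-anesthetized and decapitated. Coronal hippocampal slices were cut in ice-cold carbogenated aCSF and rested 1 h at room temperature. Extracellular field PS were recorded in CA1 after at least 15 min of stable baseline. Compound (10 mM DMSO stock, diluted ≥1000-fold in aCSF) was bath-perfused, then washed out. Amplitude was normalized to the mean of 4–5 pre-drug responses; mean ± SE, paired t-test.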

Hippocampus [2] = test: Decrease in amplitude of populations spikes in Sprague-Dawley rat hippocampal CA1 region at 10 uM after 10 mins of compound wash out; assay type: functional; set-up: scale not given: the % may be the effect or the level left; procedure, shortened: as §1
Hippocampus [3] = test: Cognitive enhancing effect in Sprague-Dawley rat hippocampal CA1 region assessed as increase in amplitude of populations spikes at 10 uM in presence of CGP-55845 relative to basal level; assay type: functional
Procedure, shortened: (§2)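 CA1 field PS were recorded extracellularly in coronal hippocampal slices from male Sprague–Dawley rats (75–150 g), kept in carbogenated aCSF. Receptor antagonists (d-tubocurarine, atropine, CGP55845 or 8-cyclopentyl-theophylline) were bath-perfused together with the compound, which was diluted ≥1000-fold from a 10 mM DMSO stock. PS amplitude was normalized to the mean of 4–5 responses before drug; mean ± SE, Student's t-test.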

Hippocampus [4] = test: Cognitive enhancing effect in Sprague-Dawley rat hippocampal CA1 region assessed as increase in amplitude of populations spikes at 10 uM in presence of CPT relative to basal level; assay type: functional; procedure, shortened: as §2
Hippocampus [5] = test: Decrease in amplitude of populations spikes in Sprague-Dawley rat hippocampal CA1 region; assay type: functional, tissue-based; procedure, shortened: as §1
Hippocampus [6] = test: Decrease in amplitude of populations spikes in Sprague-Dawley rat hippocampal CA1 region at 10 uM; assay type: functional; set-up: scale not given: the % may be the effect or the level left; procedure, shortened: as §1
Hippocampus [7] = test: Cognitive enhancing effect in Sprague-Dawley rat hippocampal CA1 region assessed as increase in amplitude of populations spikes at 1 uM; assay type: functional
Procedure, shortened: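 Male Sprague-Dawley rats (75–150 g) anesthetized with halothane and decapitated. 400 µm coronal hippocampal slices cut in ice-cold carbogenated aCSF, then held 1 h at room temperature. Extracellular field recording of evoked population spikes in CA1. After at least 15 min of stable baseline, analogs (10 mM DMSO stocks, diluted ≥1000-fold in aCSF) were bath-perfused. Amplitude normalized to the mean of 4–5 pre-drug responses.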

Hippocampus [8] = test: Cognitive enhancing effect in Sprague-Dawley rat hippocampal CA1 region assessed as increase in amplitude of populations spikes at 10 uM after 20 mins of compound wash out; assay type: functional; procedure, shortened: as §1
Hippocampus [9] = test: Cognitive enhancing effect in Sprague-Dawley rat hippocampal CA1 region assessed as amplitude of populations spikes at 10 uM in presence of d-tubocurarine; assay type: functional; procedure, shortened: as §2
Hippocampus [10] = test: Cognitive enhancing effect in Sprague-Dawley rat hippocampal CA1 region assessed as increase in amplitude of populations spikes at 10 uM in presence of atropine; assay type: functional; procedure, shortened: as §2
Hippocampus [11] = test: Cognitive enhancing effect in Sprague-Dawley rat hippocampal CA1 region assessed as increase in amplitude of populations spikes; assay type: functional, tissue-based; procedure, shortened: as §1
Hippocampus [12] = test: Cognitive enhancing effect in Sprague-Dawley rat hippocampal CA1 region assessed as increase in amplitude of populations spikes at 100 uM; assay type: functional

Cn1c(=O)c2c(ncn2CC(=O)N2CCCCCC2=O)n(C)c1=O gave an Activity (Hippocampus [1]) of 42.4%.
Work on Cn1c(=O)c2c(ncn2CCC(=O)N2CCCCCC2=O)n(C)c1=O yielded an Activity (Hippocampus [1]) of 40.9%.
With Cn1c(=O)c2c(ncn2CCCC(=O)N2CCCCC2=O)n(C)c1=O the Activity (Hippocampus [2]) was 91.1%, the Activity (Hippocampus [3]) was 10.6% and the Activity (Hippocampus [4]) was -27.6%. The Activity (Hippocampus [5]) was “Dose-dependent effect”, the pEC50 (Hippocampus [5]) was 7.22 and the Activity (Hippocampus [6]) was -25.9%.
Molecule Cn1c(=O)c2c(ncn2CC(=O)N2CCCC2=O)n(C)c1=O has an Activity (Hippocampus [1]) of 6.4%.
CC[C@@]1(O)C(=O)OCc2c1cc1n(c2=O)Cc2cc3ccccc3nc2-1 [CAMPTOTHECIN] showed an Activity (Hippocampus [7]) of 51.6%.
Work on Cn1c(=O)c2c(ncn2CCCC(=O)N2CCCC2=O)n(C)c1=O yielded an Activity (Hippocampus [1]) of 6.4%.
Molecule Cn1c(=O)c2c(ncn2CCCC(=O)N2CCCCCC2=O)n(C)c1=O has an Activity (Hippocampus [8]) of 45.8%, an Activity (Hippocampus [3]) of 32.7% and an Activity (Hippocampus [4]) of 47.9%. It also gave an Activity (Hippocampus [9]) of -2.5%, an Activity (Hippocampus [10]) of 0.2% and an Activity (Hippocampus [1]) of 56.5%. For the same molecule, the Activity (Hippocampus [11]) was “Dose-dependent effect” and the pEC50 (Hippocampus [11]) was 5.70.
With COc1cc2c3cc1Oc1cc(ccc1O)C[C@@H]1c4c(cc(OC)c(O)c4Oc4ccc(cc4)C[C@@H]3N(C)CC2)CC[N+]1(C)C.[Cl-] the Activity (Hippocampus [12]) was 1.8%.
In the case of C[C@H](NC[C@H](O)CP(=O)(O)Cc1ccccc1)c1ccc(Cl)c(Cl)c1, the Activity (Hippocampus [7]) was 53.8%.
